Measurements of several laboratories.
Each line is one published result; the experiments were not run side by side.
Target: Serine/threonine-protein kinase 17A (STK17A, Homo sapiens, UniProt Q9UEE5)

With `Clc1ccc(Nc2nnc(Cc3ccncc3)c3ccccc23)cc1` the remaining signal was 99.4% (cell-free assay; 0.5 µM).
`CC1CCCN1c1nccc(-c2cnn3ncccc23)n1` (centres unmarked) gave a remaining binding of 84% (binding; 1 µM).
For `CS(=O)(=O)N1CCCC(NC(=O)[C@H](CCC2CCCCC2)NC(=O)c2ccc(CNc3ncnc4c3nnn4-c3ccccc3)cc2)C1` (some centres unmarked), the remaining binding was 100% (cell-free assay, competition with immobilised ligand; 0.1 µM).
`CNC(=O)c1cc(Oc2ccc(NC(=O)Nc3ccc(Cl)c(C(F)(F)F)c3)cc2)ccn1` has an inhibition of -8% (cell-free assay; 0.3 µM).
With `O=C(Nc1cccc(Nc2ncc(Br)c(NCCc3cnc[nH]3)n2)c1)N1CCCC1` the remaining activity was 6% (enzyme activity, inhibitor, radiometric; 1 µM).
The remaining binding of `CN(C)C(=O)Cn1cc(-c2nc(C3(c4ccc(-c5cnc(N)nc5)cc4)CC3)no2)cn1` is reported as 100% (cell-free assay, competition with immobilised ligand; 1 µM).
`O=C1NC(=O)c2cc(Nc3ccc(F)cc3)c(Nc3ccc(F)cc3)cc21` has a remaining signal of 104% (cell-free assay; 0.5 µM).
For `Cc1ccc(NC(=O)c2ccc(C)c(C(F)(F)F)c2)cc1C#Cc1nn(C2CCC(O)CC2)c2ncnc(N)c12` (centres unmarked), the remaining signal was 140% (cell-free assay; 10 µM).
The remaining activity of `Cc1nn(CC(F)(F)F)cc1Nc1nccc(NCCc2cnc[nH]2)n1` is reported as 99% (enzyme activity, inhibitor, radiometric; 1 µM).
With `N#CCCc1ccc2c(c1)-c1[nH]c3ccc([N+](=O)[O-])cc3c1CC(=O)N2` the remaining signal was 46.8% (cell-free assay; 0.5 µM).
`Cc1nn(CC(F)(F)F)cc1Nc1ncc(Br)c(NCCCNC(=O)C2CCC2)n1` has a remaining activity of 5% (enzyme activity, inhibitor, radiometric; 1 µM).
`Cc1noc([C@H]2C[C@@H](c3ccc(C(F)(F)F)cc3)CN(C(=O)N3CCS(=O)(=O)C3)C2)n1` has a remaining binding of 100% (cell-free assay, competition with immobilised ligand; 1 µM).
With `Cc1ccc(Nc2nccc(N(C)c3ccc4c(C)n(C)nc4c3)n2)cc1S(N)(=O)=O` the inhibition was 14% (cell-free assay; 10 µM).
With `C=CC(=O)Nc1cc(Nc2nccc(Nc3cc(Cl)c(F)cc3C(C)(C)O)n2)c(OC)cc1N1CC[C@@H](N(C)C)C1` the inhibition was 1% (enzyme activity, inhibitor; 1 µM).
`Cc1c[nH]c2nccc(Oc3c(F)cc(Nc4cc(Cl)nc(N)n4)cc3F)c12` gave a remaining binding of 100% (cell-free assay, competition with immobilised ligand; 0.1 µM).
`NS(=O)(=O)c1ccc(CNc2nc(Nc3cccc(NC(=O)N4CCCC4)c3)ncc2C2CC2)cc1` gave a remaining activity of 79% (enzyme activity, inhibitor, radiometric; 1 µM).
The remaining binding of `N#CC1(c2ccccn2)CCN(Cc2cc(C(=O)N3CCCC3)c(=O)n3ccccc23)CC1` is reported as 96% (cell-free assay, competition with immobilised ligand; 1 µM).
`CCN(CC)CCNC(=O)c1c(C)[nH]c(/C=C2\C(=O)Nc3ccc(F)cc32)c1C` has a remaining signal of 26.7% (cell-free assay; 0.5 µM).
The remaining activity of `CN1CCc2cc(Nc3ncc(C4CC4)c(NCCCNC(=O)C4CCC4)n3)ccc2C1` is reported as 3% (enzyme activity, inhibitor, radiometric; 1 µM).
`O=C(O)[C@H]1[C@H](Cn2nnc3ccccc3c2=O)CC[C@@H]1C(=O)c1ccc(OCCC2CCOCC2)cc1` gave a remaining binding of 97% (cell-free assay, competition with immobilised ligand; 1 µM).
For `NS(=O)(=O)c1ccc(CNc2nc(Nc3cccc(CN4CCOCC4)c3)ncc2Br)cc1`, the remaining activity was 58% (enzyme activity, inhibitor, radiometric; 1 µM).
`Oc1cccc(-c2nc(N3CCOCC3)c3oc4ncccc4c3n2)c1` gave a remaining signal of 93.8% (cell-free assay; 0.5 µM).
With `O=C(NCCCNc1ccnc(Nc2cccc(NC(=O)N3CCCC3)c2)n1)C1CCC1` the remaining activity was 18% (enzyme activity, inhibitor, radiometric; 1 µM).
The activity vs control of `Cc1cc(NC(=O)c2cccc3cc(-c4cccc5[nH]nc(N)c45)ccc23)ccc1F` is reported as 81% (enzyme activity, inhibitor; 0.1 µM).
For `c1cc(CN2CCOCC2)cc(Nc2ncc(C3CC3)c(NCCc3c[nH]cn3)n2)c1`, the remaining activity was 50% (enzyme activity, inhibitor, radiometric; 1 µM).
With `CC(=O)C1=C(C)N(c2cccc(C(F)(F)F)c2)C(=O)N[C@@H]1c1ccc(C#N)nc1` the remaining binding was 93.7% (cell-free assay, competition with immobilised ligand; 1 µM).
